Experimental findings from ChEMBL document CHEMBL4811275, “Iodinated 1,2-diacylhydrazines, benzohydrazide-hydrazones and their analogues as dual antimicrobial and cytotoxic agents” (Bioorg Med Chem, 2021) are described below.

In brackets after ≈: the same amount, converted by molar mass. Activity calls are given as the source filed them. The calls are words filed in the database; no cut-off is given here.

In experiment [1] the test system is Staphylococcus aureus. The experiment is described as follows: Antibacterial activity against Staphylococcus aureus ATCC 29213 assessed as reduction in bacterial growth incubated for 24 hrs by broth microdilution method. In kind it is functional. In outline: (§1)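 Cation-adjusted Mueller-Hinton broth microdilution per EUCAST, modified; compounds from DMSO stocks, final DMSO ≤1% v/v; scale starting from 0.49 µM. Static incubation at 35 ± 2 °C, dark, humidified, read at 24 and 48 h. MIC = lowest concentration with no visible growth by eye; duplicates, parallel readings within one dilution step; growth and medium/DMSO controls included.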

In experiment [2] the test system is HepG2. The experiment is described as follows: Antiproliferative activity against human HepG2 cells assessed as increase in caspase 3/7 level at 100 uM incubated for 24 hrs by Caspase-glo reagent based microplate reader analysis relative to control. Type of experiment: functional. The method in brief:
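HepG2 cells seeded at 15 000/well, compounds diluted in complete MEM, 24 h at 37 °C, 5% CO2; untreated vehicle controls. Caspase-Glo 3/7 reagent added, shaken 350 rpm at room temperature 60 min in dark, luminescence read. Expressed as fold of untreated control; triplicate wells, mean ± SD with n = 6.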

Experiment [3] deals with Staphylococcus aureus. The experiment in a line: Antibacterial activity against methicillin-resistant Staphylococcus aureus ATCC 43300 assessed as reduction in bacterial growth incubated for 24 hrs by broth microdilution method. In kind it is functional. The method in brief: (§2)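 EUCAST-based broth microdilution in cation-adjusted Mueller-Hinton broth. DMSO stocks, final DMSO ≤1% v/v, concentration scale starting from 0.49 µM. Static incubation at 35 ± 2 °C, dark and humidified. Run in duplicate, accepted only if parallel MICs differ by at most one dilution step. MIC is the lowest concentration with no visible growth by naked eye.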
On the technique in general: In broth dilution the organism is exposed to a series of concentrations in liquid medium.

In a further experiment the test system is HK-2. The experiment is described as follows: Cytotoxicity against human HK-2 cells assessed as reduction in cell viability incubated for 24 hrs by cell-titer 96 aqueous one solution cell proliferation assay. Type of experiment: cell-based. The settings on record: HK-2, 24 h.
Experiment [4] concerns Staphylococcus aureus. The experiment is described as follows: Antibacterial activity against Staphylococcus aureus ATCC 29213 assessed as reduction in bacterial growth incubated for 48 hrs by broth microdilution method. In kind it is functional. The method in brief: as §1
Experiment [5] concerns Staphylococcus aureus. The experiment in a line: Antibacterial activity against methicillin-resistant Staphylococcus aureus ATCC 43300 assessed as reduction in bacterial growth incubated for 48 hrs by broth microdilution method. In kind it is functional. The method in brief: as §2
In experiment [6] the test system is HepG2. The experiment is described as follows: Cytotoxicity against human HepG2 cells assessed as reduction in cell viability incubated for 24 hrs by cell-titer 96 aqueous one solution cell proliferation assay. Type of experiment: functional, cell-based. The settings on record: HepG2, 24 h.
In experiment [7] the test system is Escherichia coli. The experiment is described as follows: Antibacterial activity against Escherichia coli ATCC 25922 assessed as reduction in bacterial growth incubated for 24 hrs by broth microdilution method. In kind it is functional. In outline: as §1
Experiment [8] relates to Enterococcus faecalis. The experiment is described as follows: Antibacterial activity against Enterococcus faecalis ATCC 29212 assessed as reduction in bacterial growth incubated for 48 hrs by broth microdilution method. In kind it is functional. In outline:
as §1

The test system of experiment [9] is Escherichia coli. The experiment in a line: Antibacterial activity against Escherichia coli ATCC 25922 assessed as reduction in bacterial growth incubated for 48 hrs by broth microdilution method. Type of experiment: functional. In outline:
as §1

For experiment [10], the system named is Enterococcus faecalis. The experiment in a line: Antibacterial activity against Enterococcus faecalis ATCC 29212 assessed as reduction in bacterial growth incubated for 24 hrs by broth microdilution method. In kind it is functional. The method in brief: as §1
Experiment [11] relates to Staphylococcus epidermidis. The experiment is described as follows: Antibacterial activity against Staphylococcus epidermidis ATCC 12228 assessed as reduction in bacterial growth incubated for 24 hrs by broth microdilution method. Type of experiment: functional. In outline:
as §1

In experiment [12] the test system is Staphylococcus epidermidis. The experiment in a line: Antibacterial activity against Staphylococcus epidermidis ATCC 12228 assessed as reduction in bacterial growth incubated for 48 hrs by broth microdilution method. Type of experiment: functional. In outline:
as §1

Experiment [13] deals with Lichtheimia corymbifera. The experiment is described as follows: Antifungal activity against Lichtheimia corymbifera CCM 8077 assessed as reduction in fungal growth incubated for 24 hrs by broth microdilution method. In kind it is functional. The method in brief:
(§3)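 Broth microdilution per EUCAST (yeasts and moulds), modified: twofold dilutions from DMSO (final ≤1% v/v) in RPMI-1640 with L-glutamine, 2% glucose, MOPS-buffered pH 7.0; scale from 0.49 µM. Static, dark, humidified, 35 ± 2 °C for 24 and 48 h (Trichophyton interdigitale 72 and 120 h). MIC = complete visible inhibition by eye; duplicates within one dilution step.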

Experiment [14] has as its system Trichophyton interdigitale. The experiment in a line: Antifungal activity against Trichophyton interdigitale ATCC 9533 assessed as reduction in fungal growth incubated for 120 hrs by broth microdilution method. In kind it is functional. In outline: as §3
In experiment [15] the test system is Candida parapsilosis. The experiment in a line: Antifungal activity against Candida parapsilosis ATCC 22019 assessed as reduction in fungal growth incubated for 24 hrs by broth microdilution method. The settings on record: Lodderomyces parapsilosis. In kind it is functional. The method in brief: as §3
Experiment [16] deals with Lichtheimia corymbifera. The experiment is described as follows: Antifungal activity against Lichtheimia corymbifera CCM 8077 assessed as reduction in fungal growth incubated for 48 hrs by broth microdilution method. Type of experiment: functional. In outline:
as §3

The subject of experiment [17] is Pichia kudriavzevii. The experiment is described as follows: Antifungal activity against Candida krusei ATCC 6258 assessed as reduction in fungal growth incubated for 48 hrs by broth microdilution method. In kind it is functional. The method in brief: as §3
Experiment [18] concerns Trichophyton interdigitale. The experiment is described as follows: Antifungal activity against Trichophyton interdigitale ATCC 9533 assessed as reduction in fungal growth incubated for 72 hrs by broth microdilution method. Type of experiment: functional. In outline:
as §3

Experiment [19] deals with Pichia kudriavzevii. The experiment is described as follows: Antifungal activity against Candida krusei ATCC 6258 assessed as reduction in fungal growth incubated for 24 hrs by broth microdilution method. In kind it is functional. The method in brief:
as §3

Experiment [20] relates to Candida albicans. The experiment in a line: Antifungal activity against Candida albicans ATCC 24443 assessed as reduction in fungal growth incubated for 24 hrs by broth microdilution method. In kind it is functional. The method in brief:
as §3

Experiment [21] concerns Candida parapsilosis. The experiment in a line: Antifungal activity against Candida parapsilosis ATCC 22019 assessed as reduction in fungal growth incubated for 48 hrs by broth microdilution method. Type of experiment: functional. The conditions noted are these: Lodderomyces parapsilosis. In outline:
as §3

The test system of experiment [22] is Candida albicans. The experiment in a line: Antifungal activity against Candida albicans ATCC 24443 assessed as reduction in fungal growth incubated for 48 hrs by broth microdilution method. Type of experiment: functional. The method in brief: as §3
The test system of experiment [23] is Staphylococcus aureus. The experiment is described as follows: Antibacterial activity against methicillin-susceptible Staphylococcus aureus CCM 4223 assessed as reduction in bacterial growth measured for 24 to 48 hrs by broth microdilution method. In kind it is functional, organism-based. The conditions noted are these: time 24-48 hrs. In outline: as §1
For the next experiment, the system named is Klebsiella pneumoniae. The experiment is described as follows: Antibacterial activity against Klebsiella pneumoniae ATCC 10031 assessed as reduction in bacterial growth measured for 24 to 48 hrs by broth microdilution method. The settings on record: time 24-48 hrs. Type of experiment: functional, organism-based. The method in brief: as §1
In a further experiment the test system is Serratia marcescens. The experiment is described as follows: Antibacterial activity against clinical isolate Serratia marcescens assessed as reduction in bacterial growth measured for 24 to 48 hrs by broth microdilution method. Type of experiment: functional, organism-based. The conditions noted are these: time 24-48 hrs. In outline:
as §1

In a further experiment the test system is Pseudomonas aeruginosa. The experiment in a line: Antibacterial activity against Pseudomonas aeruginosa ATCC 27853 assessed as reduction in bacterial growth measured for 24 to 48 hrs by broth microdilution method. Type of experiment: functional, organism-based. The conditions noted are these: time 24-48 hrs. In outline:
as §1

By MIC is commonly meant the least concentration at which growth counts as inhibited. A word on the IC50: it is the concentration needed to halve the response being measured. As to `O=C(N/N=C/c1cc(I)cc(I)c1O)c1ccc(C(F)(F)F)cc1`, the MIC in the experiment on Staphylococcus aureus [1] is 31.2 µM (≈ 17.5 µg/mL); in the experiment with Staphylococcus aureus [3], 31.2 µM (≈ 17.5 µg/mL); in the experiment on Staphylococcus aureus [4], 31.2 µM (≈ 17.5 µg/mL); with Staphylococcus aureus [5], 31.2 µM (≈ 17.5 µg/mL); with Escherichia coli [7] it was more than 250 µM; with Enterococcus faecalis [8], 31.2 µM (≈ 17.5 µg/mL). Further, the minimum inhibitory concentration (MIC) is more than 250 µM in the experiment on Escherichia coli [9], 31.2 µM (≈ 17.5 µg/mL) in the experiment on Enterococcus faecalis [10], 31.2 µM (≈ 17.5 µg/mL) in experiment [11] and 31.2 µM (≈ 17.5 µg/mL) in experiment [12]. Moreover, the fold change (FC) in the experiment on HepG2 [2] worked out at 1.37. The IC50 in the experiment on HK-2 worked out at 49.9 µM; with HepG2 [6] it was 11.7 µM.

On to `O=C(NNCc1cc(I)cc(I)c1O)c1ccc(F)cc1`, for which the MIC is 15.6 µM (≈ 8 µg/mL) in the experiment with Lichtheimia corymbifera [13]; 62.5 µM (≈ 32 µg/mL) with Staphylococcus aureus [1]; 31.2 µM (≈ 16 µg/mL) in experiment [14]; more than 125 µM with Candida parapsilosis [15]; 31.2 µM (≈ 16 µg/mL) in the experiment with Lichtheimia corymbifera [16]; 62.5 µM (≈ 32 µg/mL) with Staphylococcus aureus [3]. Besides, the MIC in the experiment on Staphylococcus aureus [4] is 125 µM (≈ 64 µg/mL); in the experiment on Pichia kudriavzevii [17], more than 125 µM; with Staphylococcus aureus [5] it was 125 µM (≈ 64 µg/mL); in experiment [18], 15.6 µM (≈ 8 µg/mL); with Escherichia coli [7], more than 500 µM; in the experiment with Pichia kudriavzevii [19] it was more than 125 µM. Moreover, the MIC with Candida albicans [20] was 125 µM (≈ 64 µg/mL); in the experiment with Enterococcus faecalis [8] it was 62.5 µM (≈ 32 µg/mL); in the experiment on Escherichia coli [9] it was more than 500 µM; in the experiment on Candida parapsilosis [21], more than 125 µM; in the experiment with Enterococcus faecalis [10], 31.2 µM (≈ 16 µg/mL); in the experiment with Candida albicans [22], more than 125 µM. Also, the MIC in experiment [11] and in experiment [12] was 62.5 µM (≈ 32 µg/mL) each time. The IC50 in the experiment with HepG2 [6] was 52.2 µM.

Turning to `Oc1c(I)cc(I)cc1CNNC(O)c1ccc(F)cc1` (stereo not given), the minimum inhibitory concentration (MIC) in the experiment on Lichtheimia corymbifera [13] is more than 500 µM; in the experiment on Staphylococcus aureus [1], 15.6 µM (≈ 8.03 µg/mL); in experiment [14], 62.5 µM (≈ 32.1 µg/mL); in the experiment on Candida parapsilosis [15], more than 500 µM; with Lichtheimia corymbifera [16], more than 500 µM; in the experiment with Staphylococcus aureus [3] it was 31.2 µM (≈ 16.1 µg/mL). Further, the MIC with Staphylococcus aureus [4] was 15.6 µM (≈ 8.03 µg/mL); with Pichia kudriavzevii [17], more than 500 µM; in the experiment with Staphylococcus aureus [5] it was 62.5 µM (≈ 32.1 µg/mL); in experiment [18] it was 62.5 µM (≈ 32.1 µg/mL); with Escherichia coli [7], more than 500 µM; in the experiment on Pichia kudriavzevii [19], more than 500 µM. In addition, the MIC with Candida albicans [20] was more than 500 µM; with Enterococcus faecalis [8], 15.6 µM (≈ 8.03 µg/mL); in the experiment on Escherichia coli [9], more than 500 µM; with Candida parapsilosis [21], more than 500 µM; in the experiment with Enterococcus faecalis [10], 15.6 µM (≈ 8.03 µg/mL); in the experiment on Candida albicans [22], more than 500 µM. Also, the MIC in experiment [11] and in experiment [12] was 7.81 µM (≈ 4.01 µg/mL) throughout. Moreover, the IC50 with HepG2 [6] turned out to be 41.9 µM.

In the case of `O=C(N/N=C/c1cc(I)cc(I)c1O)c1ccc(O)cc1`, the MIC with Staphylococcus aureus [1] turned out to be 31.2 µM (≈ 15.9 µg/mL); with Staphylococcus aureus [3] it was 62.5 µM (≈ 31.8 µg/mL); with Staphylococcus aureus [4], 62.5 µM (≈ 31.8 µg/mL); with Staphylococcus aureus [5] it was 62.5 µM (≈ 31.8 µg/mL); in the experiment with Escherichia coli [7], 250 µM (≈ 127 µg/mL); with Enterococcus faecalis [8], 250 µM (≈ 127 µg/mL). In addition, the MIC in the experiment on Escherichia coli [9] was 250 µM (≈ 127 µg/mL); in the experiment with Enterococcus faecalis [10], 250 µM (≈ 127 µg/mL); in [11], 62.5 µM (≈ 31.8 µg/mL); in experiment [12], 125 µM (≈ 63.5 µg/mL). Further, the result with Staphylococcus aureus [23] was Active. The result in the experiment with Klebsiella pneumoniae, in the experiment on Serratia marcescens and in the experiment on Pseudomonas aeruginosa was inactive. In the experiment with HepG2 [6], the IC50 is 19.2 µM.
